Assay results reported in ChEMBL document CHEMBL3244350, “Antitumor and antiinflammatory agents: N-benzoyl-protected cyanomethyl esters of amino acids” (J Med Chem, 1979).
Active and inactive are the calls of the source. No cut-off for these calls is given here.

What was measured:
[1] = tested on: Mus musculus; assay: Antitumor activity against mouse EAC allografted in CF1 mouse assessed as tumor growth inhibition at 20 mg/kg, ip qd for 7 days (reference value: 0%); format: functional; settings: 168 h, route intraperitoneal
[2] = tested on: Mus musculus; assay: Antitumor activity against mouse P388 cells allografted in DBA/2 mouse assessed as host survival on day 7 at 20 mg/kg, ip qd for 2 weeks; format: functional; settings: route intraperitoneal
Outline: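 P388 leukemia in male DBA/2 mice (20 g): 10⁶ cells implanted on day 0. Compounds were given ip at 20 (mg/kg)/day for 2 weeks. Survival was expressed as T/C by the NIH protocol; T/C > 120 counted as significant. 5-Fluorouracil was the internal standard.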

[3] = tested on: Mus musculus; assay: Antiinflammatory activity in CF1 mouse assessed as increase in foot weight at 20 mg/kg, ip administered 3 hrs and 30 mins prior to carrageenan-challenge measured after 3 hrs (reference value: 97 +/- 10 mg); format: functional; settings: route intraperitoneal
[4] = tested on: Mus musculus; assay: Antitumor activity against mouse EAC allografted in CF1 mouse assessed as ascrit fluid volume at 20 mg/kg, ip qd for 7 days (reference value: 6.63 +/- 1.24 mL); format: functional; settings: route intraperitoneal
[5] = organism: Mus musculus; assay: Toxicity in CF1 mouse; format: organism-based; settings: in vivo
[6] = tested on: Mus musculus; assay: Antitumor activity against mouse P388 cells allografted in DBA/2 mouse assessed as tumor growth inhibition at 20 mg/kg, ip qd for 2 weeks (reference value: 100%); format: functional; settings: route intraperitoneal
Outline: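 DBA/2 male mice (20 g) implanted with 10^6 P-388 cells on day 0, then dosed ip at 20 mg/kg/day for 2 weeks. T/C computed by the NIH protocol; T/C ≥120 counted as significant. 5-Fluorouracil served as internal standard.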

[7] = tested on: Mus musculus; assay: Antiinflammatory activity in CF1 mouse assessed as inhibition of carrageenan-induced paw edema at 20 mg/kg, ip administered 3 hrs and 30 mins prior to carrageenan-challenge measured after 3 hrs (reference value: 0%); format: functional; settings: route intraperitoneal
[8] = tested on: Mus musculus; assay: Antitumor activity against mouse EAC allografted in CF1 mouse assessed as host survival on day 7 at 20 mg/kg, ip qd for 7 days; format: functional, organism-based; design: dose 20 mg/kg
[9] = tested on: Mus musculus; assay: Analgesic activity in CF1 mouse assessed as inhibition of acetic acid-induced writhing reflex measured for 10 mins at 20 mg/kg,ip administration 5 mins prior to test by […]; format: functional, organism-based; design: dose 20 mg/kg
[10] = tested on: Rattus norvegicus; assay: Antipyretic activity in Sprague-Dawley rat assessed as decrease in yeast/mycobacterium butyricum-induced increase temperature at 2.5 mg/kg, ip; format: functional, organism-based; design: dose 2.5 mg/kg
[11] = tested on: Mus musculus; assay: Analgesic activity in CF1 mouse assessed as inhibition of acetic acid-induced pain measured for 10 mins at 5 mg/kg,ip administration 5 mins prior to test by […]; format: functional, organism-based; design: dose 5 mg/kg
[12] = tested on: Mus musculus; assay: Immunosuppressive activity in mouse splenic lymphocytes isolated from 25 mg/kg, ip on days 2,3 and 4 treated CF1 mouse assessed as reduction in sheep red blood cell antigen-induced plaque-forming response (reference value: 100%); design: scale not given: the % may be the effect or the level left; settings: route intraperitoneal
[13] = tested on: Mus musculus; assay: Analgesic activity in CF1 mouse assessed as inhibition of acetic acid-induced pain measured for 10 mins at 2.5 mg/kg,ip administration 5 mins prior to test by […]; format: functional, organism-based; design: dose 2.5 mg/kg
[14] = tested on: Rattus norvegicus; assay: Antipyretic activity in Sprague-Dawley rat assessed as decrease in yeast/mycobacterium butyricum-induced increase temperature at 5 mg/kg, ip; format: functional, organism-based; design: dose 5 mg/kg
[15] = Acute toxicity in CF1 mouse; format: organism-based; settings: in vivo
[16] = tested on: Mus musculus; assay: Antiinflammatory activity in CF1 mouse assessed as increase in foot weight at 10 mg/kg, ip administered 3 hrs and 30 mins prior to carrageenan-challenge measured after 3 hrs (reference value: 97 +/- 10 mg); format: functional; settings: route intraperitoneal
[17] = tested on: Mus musculus; assay: Antiinflammatory activity in CF1 mouse assessed as inhibition of carrageenan-induced paw edema at 10 mg/kg, ip administered 3 hrs and 30 mins prior to carrageenan-challenge measured after 3 hrs (reference value: 0%); format: functional; settings: route intraperitoneal
[18] = tested on: Mus musculus; assay: Immunosuppressive activity in mouse splenic lymphocytes isolated from 0.1 mg, ip on days 2,3 and 4 treated CF1 mouse assessed as reduction in sheep red blood cell antigen-induced plaque-forming response (reference value: 100%); design: scale not given: the % may be the effect or the level left

SMILES | inhibition in vivo at 20 mg/kg [1] | Survival [2] | Activity [3] | Activity [4] | Activity [5] | T/C [6] | inhibition in vivo at 20 mg/kg [7] | Activity [8] | inhibition [9] | Activity [10] | Activity [11] | Activity [12] | Activity [13] | Activity [14] | LD50 [15] | Activity [16] | inhibition in vivo at 10 mg/kg [17] | Activity [18]
CCC(C)C(NC(=O)c1ccccc1)C(=O)OCC#N (configuration not stated) | 46.6% | 11.8 days | 89 mg | 2.97 mL | Non-toxic | 122 | 18% | – | – | – | – | – | – | – | – | – | – | –
N#CCOC(=O)[C@H](Cc1ccccc1)NC(=O)c1ccccc1 | 47% | – | 43 mg | 1.8 mL | Non-toxic | – | 51% | – | – | – | – | – | – | – | – | – | – | –
C[C@H](NC(=O)c1ccccc1)C(=O)OCC#N | 98.2% | 9.8 days | 56 mg | 0.1 mL | Non-toxic | 101 | 49% | Active | – | – | – | – | – | – | – | – | – | –
N#CCOC(=O)[C@H](Cc1ccccc1)NC(=O)OCc1ccccc1 | 99.9% | 6.6 days | 39 mg | 0.2 mL | Non-toxic | 68 | 55% | Active | Active | inactive | inactive | 86% | inactive | inactive | – | – | – | –
N#CCOC(=O)[C@@H]1CCCN1C(=O)c1ccccc1 | 59.3% | 9 days | 67 mg | 2.93 mL | Non-toxic | 93 | 39% | – | – | – | – | – | – | – | – | – | – | –
N#CCOC(=O)CNC(=O)OCc1ccccc1 | 29% | – | 48 mg | 2.2 mL | Non-toxic | – | 45% | Active | – | – | – | 58% | – | – | – | – | – | –
Cc1ccc(S(=O)(=O)N[C@@H](Cc2ccccc2)C(=O)CCl)cc1 [TPCK] | 100% | – | 31 mg | 0.01 mL | – | – | 56% | – | – | – | – | – | – | – | 210 µmol/kg | – | – | –
Cc1ccc(S(=O)(=O)N[C@@H](Cc2ccccc2)C(=O)OCC#N)cc1 | 97% | 9.1 days | 69 mg | 0.4 mL | Non-toxic | 94 | 21% | – | – | – | – | – | – | – | – | – | – | –
COc1ccc2c(c1)c(CC(=O)O)c(C)n2C(=O)c1ccc(Cl)cc1 [INDOMETHACIN] | – | 9.66 days | 97 mg | – | – | 100 | 0% | – | – | – | – | – | – | – | – | 23 mg | 74% | –
Sc1ncnc2nc[nH]c12 [MERCAPTOPURINE ANHYDROUS] | 99.6% | – | – | 0.7 mL | – | – | – | Active | – | – | – | – | – | – | – | – | – | –
N#CCOC(=O)[C@H](Cc1ccc(O)cc1)NC(=O)c1ccccc1 | 42.3% | 11.3 days | 75 mg | 1.98 mL | Non-toxic | 113 | 41% | – | – | – | – | – | – | – | – | – | – | –
CC(=O)N[C@@H](Cc1ccccc1)C(=O)OCC#N | 16% | – | 49 mg | 3.9 mL | Non-toxic | – | 44% | Active | – | – | – | – | – | – | – | – | – | –
N#CCOC(=O)C(Cc1ccccc1)NC(=O)OCc1ccccc1 (configuration not stated) | 86% | – | 54 mg | 0.4 mL | Non-toxic | – | 38% | Active | – | – | – | – | – | – | – | – | – | –
CC(C)C[C@H](NC(=O)c1ccccc1)C(=O)OCC#N | 87.2% | 11.3 days | 77 mg | 0.8 mL | Non-toxic | 117 | 29% | – | – | – | – | – | – | – | – | – | – | –
CC(NC(=O)c1ccccc1)C(=O)OCC#N (configuration not stated) | 43.3% | 9.7 days | 87 mg | 2.91 mL | Non-toxic | 100 | 25% | Active | – | – | – | – | – | – | – | – | – | –
N#CCOC(=O)CCCNC(=O)c1ccccc1 | 43.1% | 10 days | 68 mg | 2.78 mL | Non-toxic | 104 | 37% | – | – | – | – | – | – | – | – | – | – | –
N[C@@H](Cc1ccc(N(CCCl)CCCl)cc1)C(=O)O [MELPHALAN] | – | – | – | – | – | – | – | – | – | – | – | 100% | – | – | – | – | – | 51%
N#CCOC(=O)CCCCCNC(=O)c1ccccc1 | 45.2% | 10.3 days | 65 mg | 2.73 mL | Non-toxic | – | 40% | Active | – | – | – | – | – | – | – | – | – | –
O=c1[nH]cc(F)c(=O)[nH]1 [FLUOROURACIL] | – | 18 days | – | – | – | 186 | – | – | – | – | – | – | – | – | – | – | – | –
N#CCOC(=O)[C@H](Cc1ccccc1)NC(=O)[C@H](Cc1ccccc1)NC(=O)OCc1ccccc1 | 43% | – | 61 mg | 2.1 mL | Non-toxic | – | 30% | – | – | – | – | – | – | – | – | – | – | –
N#CCOC(=O)CCNC(=O)c1ccccc1 | 11.6% | – | 75 mg | 4.96 mL | Non-toxic | – | 31% | – | – | – | – | – | – | – | – | – | – | –
CC(C)C(NC(=O)c1ccccc1)C(=O)OCC#N (configuration not stated) | 99.9% | 10.5 days | 82 mg | 0.07 mL | Non-toxic | 109 | 24% | – | – | – | – | – | – | – | – | – | – | –
N#CCOC(=O)CCCCCNC(=O)OCc1ccccc1 | 54% | – | 63 mg | 1 mL | Non-toxic | – | 28% | Active | – | – | – | – | – | – | – | – | – | –
N#CCOC(=O)CNC(=O)c1ccccc1 | 40.2% | 10.5 days | 55 mg | 2.85 mL | Non-toxic | 109 | 50% | Active | – | – | – | – | – | – | – | – | – | –
